Series [1] in a line: Drug uptake in human BE(2)-C cells assessed as level of 125I-incorporation into DNA incubated 1 hr followed by compound washout with non-radioactive medium/PBS and measured after 23 hrs by gamma counting method relative to control. Format: ADME, cell-based. An outline of the steps:
(§1)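 BE(2)-C cells were treated with radioiodinated guanidine for 1 h, washed with nonradioactive medium and PBS. They were processed immediately or returned to the incubator for a further 23 h. 125I in the DNA fraction was gamma-counted. Values are average (n ≥ 3) ± SD.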

Series [2] is described as follows: Stability in human serum assessed as intact compound level after 5 mins by HPLC analysis. The following applies: read-out: Stability. Format: ADME, cell-free. In short, it runs like this: (§2)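 Radioiodinated guanidines were incubated in mouse, human or pig serum and analyzed by radio-HPLC on a C18 column at 0.8 mL/min. The gradient was 0–95% CH3CN over 50 min, then 95% for 20 min. Intact compound was fitted to monoexponential degradation to give half-life. Values are average ± std err.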

A short description of series [3]: Drug level in tumor of NCR nu/nu mouse xenografted with human BE(2)-C cells at 0.33 +/- 0.05 MBq administered intratumorally after 24 hrs by gamma counting method. Format: ADME, tissue-based, Neoplasm. The note with it: in vivo, other. An outline of the steps: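 Athymic Ncr nu/nu female and male mice bearing subcutaneous BE(2)-C xenografts received intratumor injections of the 125I agent. Tissues, tumor and blood were collected at 24 h and counted for radioactivity, expressed as %ID/g. Tumor-to-blood ratios were derived.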
(In general: Xenograft models place foreign cells or tissue in a host animal.)

Series [4] in a line: Drug level in human SK-N-SH cells DNA at 40 +/- 0.5 kBq/mL after 1 hr and followed by compound washout with non-radioactive medium/PBS and measured immediately by gamma counting method relative to control. Format: ADME, cell-based. In short, it runs like this:
(§3)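 SK-N-SH cells were exposed 1 h to 125I compound (≈39–40 kBq/mL), then washed with nonradioactive medium and PBS. Cells were processed immediately (1 h) or re-incubated in fresh medium for 23 h (24 h). Cytoplasmic, nuclear and DNA fractions were gamma-counted.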

Series [5] deals with SK-N-SH. The series can be described thus: Antiproliferative activity against human SK-N-SH cells assessed as intracellular concentration of 125I required to show 63% inhibition after 24 hrs. Format: cell-based. In short, it runs like this: (§4)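 D37 (63% kill) was estimated for SK-N-SH cells treated 24 h with IDG. It is expressed as extracellular (kBq/mL) or intracellular (mBq/cell) 125I. Survival was assessed by trypan blue and clonogenic assays. Values are average (std error).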

For series [6], the system named is SK-N-SH. As to the kind of experiment: Antiproliferative activity against human SK-N-SH cells assessed as extracellular concentration of 125I required to show 63% inhibition after 24 hrs. Format: cell-based. In short, it runs like this: as §4
Series [7] is described as follows: Drug level in tumor of NCR nu/nu mouse xenografted with human BE(2)-C cells at 0.83 +/- 0.09 MBq administered intratumorally pretreated with 9 umol of BNPP after 24 hrs by gamma counting analysis. Format: ADME, tissue-based, Neoplasm. The following applies: in vivo, other. An outline of the steps: (§5)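 BE(2)-C xenograft-bearing nude mice were pre-injected with the carboxylesterase inhibitor bis-para-nitrophenylphosphate (9 or 18 μmol). They then received intratumor IDG. Tumor %ID/g was determined at 24 h.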

Series [8] has as its target T1, Sodium-dependent noradrenaline transporter (Homo sapiens, UniProt P23975). The series can be described thus: Substrate activity at NET in human BE(2)-C cells assessed as inhibition of drug uptake by measuring MIBG IC50 incubated for 1 hr in presence of nonradioactive MIBG by gamma counting method. Format: cell-based.
Series [9] concerns BE(2)-C. The series can be described thus: Antitumor activity against human BE(2)-C cells xenografted with NCR nu/nu mouse assessed as doubling time at 8.4 +/- 0.3 mBq administered intratumorally measured up to 7 days (reference value: 2.4 days). Format: functional. In short, it runs like this:
(§6)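 Athymic Ncr nu/nu female and male mice bearing subcutaneous BE(2)-C xenografts were randomized by lottery into untreated control and treatment groups. Treatment was a single intratumor injection of 8.4 ± 0.3 MBq/mouse. Tumor volumes were followed to day 7 (controls) or day 14. Doubling times were calculated from day 0 to 7 and day 0 to 14. Values are average ± std err.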

Series [10] relates to BE(2)-C. As to the kind of experiment: Antiproliferative activity against human BE(2)-C cells assessed as intracellular concentration of 125I required to show 63% inhibition after 1 hr. Format: cell-based. An outline of the steps: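 BE(2)-C cells were treated for 1 h with several IDG concentrations, washed extensively, harvested with trypsin and replated for clonogenic assay. Cellular 125I uptake was measured per cell. D37 (63% kill) was estimated from survival versus extracellular concentration or intracellular content (mBq/cell). Values are average (std error).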

Series [11] deals with T1, Sodium-dependent noradrenaline transporter. The series can be described thus: Substrate activity at NET in human BE(2)-C cells assessed as inhibition of drug uptake by measuring MIBG IC50 incubated for 1 hr in presence of nonradioactive MIBG at 37 degC by filtration based gamma counting method. Format: cell-based.
Series [12] has as its system BE(2)-C. The series can be described thus: Antitumor activity against human BE(2)-C cells xenografted with NCR nu/nu mouse assessed as tumor volume at 8.4 +/- 0.3 mBq administered intratumorally after 1 day (reference value: 0.39 +/- 0.15 cm3). Format: functional. An outline of the steps:
as §6

Series [13] in a line: Partition coefficient, logP of compound. Format: physicochemical. The following applies: octanol/water.
Series [14] in a line: Drug level in human SK-N-SH cells DNA at 40 +/- 0.5 kBq/mL after 24 hrs by gamma counting method relative to control. Format: ADME, cell-based. In short, it runs like this: as §3
The nature of series [15]: Drug level in tumor of NCR nu/nu mouse xenografted with human BE(2)-C cells at 0.83 +/- 0.09 MBq administered intratumorally pretreated with 18 umol of BNPP after 24 hrs by gamma counting analysis. Format: ADME, tissue-based, Neoplasm. The following applies: in vivo, other. In short, it runs like this:
as §5

Series [16] has as its system BE(2)-C. The series can be described thus: Antitumor activity against human BE(2)-C cells xenografted with NCR nu/nu mouse assessed as doubling time at 8.4 +/- 0.3 mBq administered intratumorally measured up to 14 days. Format: functional. In short, it runs like this:
as §6

The subject of series [17] is BE(2)-C. As to the kind of experiment: Antitumor activity against human BE(2)-C cells xenografted with NCR nu/nu mouse assessed as tumor volume at 8.4 +/- 0.3 mBq administered intratumorally after 7 days. Format: functional. In short, it runs like this:
as §6

Series [18] can be described thus: Half life in pig serum by HPLC analysis. Format: ADME, cell-free, Sus scrofa. In short, it runs like this: as §2
The subject of series [19] is SK-N-SH. The series can be described thus: Antiproliferative activity against human SK-N-SH cells assessed as cell viability at 180 kBa/ml after 24 hrs by trypan blue assay relative to control. Format: functional. In short, it runs like this:
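Cell survival was scored by trypan blue exclusion 24 h after exposing SK-N-SH cells to radioiodinated guanidine at varied extracellular concentrations. Values are average (n ≥ 3) ± SD.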

Series [20] in a line: Drug uptake in human SK-N-SH cells assessed as level of 125I-incorporation into DNA after 1 hr and followed by compound washout with non-radioactive medium/PBS and measured immediately by gamma counting method relative to control. Format: ADME, cell-based. In short, it runs like this: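 SK-N-SH cells exposed to the 125I-labelled guanidine for 1 h, then washed with nonradioactive medium and PBS. Cells were either processed at once (1 h) or given fresh nonradioactive medium and returned to the incubator for 23 h (24 h). Subcellular fractions (cytoplasm, DNA) were counted by γ-counter. Values are mean and SD, n ≥ 3.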

The target in series [21] is T1, Sodium-dependent noradrenaline transporter. The series can be described thus: Substrate activity at NET in human BE(2)-C cells assessed as inhibition of drug uptake by measuring MIBG IC50 incubated for 1 hr in presence of nonradioactive MIBG at 4 degC by filtration based gamma counting method. Format: cell-based.
Series [22] can be described thus: Drug uptake in human BE(2)-C cells assessed as level of 125I-incorporation into DNA after 1 hr and followed by compound washout with non-radioactive medium/PBS and measured immediately by gamma counting method relative to control. Format: ADME, cell-based. In short, it runs like this: as §1
Series [23] can be described thus: Half life in human serum by HPLC analysis. Format: ADME, cell-free. In short, it runs like this: as §2
Series [24] in a line: Stability in human serum assessed as intact compound level after 60 mins by HPLC analysis. Format: ADME, cell-free. The following applies: read-out: Stability. An outline of the steps: as §2

Each structure is given as a SMILES string.

T1 sequence (P23975 whole entry): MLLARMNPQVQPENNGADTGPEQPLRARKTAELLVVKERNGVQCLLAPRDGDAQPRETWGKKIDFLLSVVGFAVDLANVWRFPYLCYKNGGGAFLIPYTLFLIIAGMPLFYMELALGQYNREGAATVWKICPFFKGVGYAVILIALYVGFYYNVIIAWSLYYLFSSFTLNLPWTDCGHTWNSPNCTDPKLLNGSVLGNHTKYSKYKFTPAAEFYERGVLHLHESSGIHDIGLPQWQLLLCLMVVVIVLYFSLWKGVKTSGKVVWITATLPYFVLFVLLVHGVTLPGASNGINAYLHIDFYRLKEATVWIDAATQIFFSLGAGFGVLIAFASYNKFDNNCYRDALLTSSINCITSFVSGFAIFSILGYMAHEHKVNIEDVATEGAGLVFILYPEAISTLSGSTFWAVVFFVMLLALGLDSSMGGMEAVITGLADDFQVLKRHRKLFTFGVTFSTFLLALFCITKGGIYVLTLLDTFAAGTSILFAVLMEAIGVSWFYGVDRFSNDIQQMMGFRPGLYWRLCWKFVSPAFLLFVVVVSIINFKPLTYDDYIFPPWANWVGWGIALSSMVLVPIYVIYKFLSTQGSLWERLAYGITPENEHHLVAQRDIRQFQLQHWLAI

A word on the IC50: it is the concentration at which inhibition is half-maximal. What is called logP is the decadic logarithm of the partition coefficient of the neutral form, usually between octanol and water. By half-life is commonly meant the time in which the quantity being followed falls by half. A high value points to slow decline. For `N=C(N)NCCCCCC(=O)O[C@H]1C[C@H](n2cc([125I])c(=O)[nH]c2=O)O[C@@H]1CO`, the Drug uptake in series [1] is 99%; in [3], 3.93 % ID/g; in [4], 70 to 80%; in [7], 1.63 % ID/g; in series [14], above 97%; in series [15], 1.66 % ID/g. Also, the Drug uptake was 81% in series [20] and 93% in series [22]. For the same compound, the remaining at 5 min in series [2] came to 93%. Besides, the Activity in the series on SK-N-SH [5] turned out to be 1.2 mBq; in the series on SK-N-SH [6] it was 15.6 kBq/ml; in the series on BE(2)-C [10] it was 0.91 mBq; in the series with BE(2)-C [12], 0.42 cm3; in the series with BE(2)-C [17] it was 0.54 cm3; in the series on SK-N-SH [19] it was 60%. Moreover, the IC50 in series [8] was found to be 8.2 µM; in series [11], 28.7 µM; in [21] it was 23.9 µM. In addition, the results for the Time in the series on BE(2)-C [9] and in the series on BE(2)-C [16] were 14.9 days and 5.3 days, respectively. The compound further yielded a logP in series [13] of -0.2. The half-life in [18] was 3.59 h; in [23], 2.28 h. Besides, the remaining at 1 h in series [24] was determined as 62.4%.

(Values after ChEMBL document CHEMBL4402514, “Norepinephrine-Transporter-Targeted and DNA-Co-Targeted Theranostic Guanidines” (J Med Chem, 2020).)
